Assay outcomes from PubChem BioAssay.
Only some compounds are listed: those with a hit (about 1.8% of all), similar ones and a draw of the others.
SUMO1-SIM PPI: modulators of SUMO1 protein-protein interactions, primary screen, biochemical, uHTS; Small ubiquitin-related modifier 1 (Homo sapiens), P63165; SUMO1 binding to a labelled peptide, TR-FRET, 1 h; inhibition, % at 20 µM; actives 0.33% (n = 360,000); in the data active means inhibition above about 37%
HKDC1 inh: HKDC1 hexokinase inhibitors, primary screen, biochemical, fluorescence, uHTS; recombinant HKDC1, G6PDH/diaphorase resazurin coupled fluorescence; inhibition, % at 20 µM; actives 0.16% (n = 340,000);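 active means inhibition above about 35% when tested at 20 µM, limit read from the data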;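 further: plate controls were DMSO wells with enzyme for no effect and DMSO wells lacking enzyme for full effect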
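Test system: HK5 enzyme. Quantity: 5 µg/mL HK5 final. Reagent: glucose and ATP substrates. Schedule: 90 min reaction incubation at room temperature, dark. Technique: resazurin-to-resorufin fluorescence via G6PDH and diaphorase coupling, 525/613 nm. Control set: DMSO wells with and without enzyme mix.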
LMPTP block: LMPTP phosphatase inhibitors, primary screen, biochemical, fluorescence intensity, uHTS; Low molecular weight phosphotyrosine protein phosphatase (Homo sapiens), P24666; recombinant LMPTP-A, OMFP fluorogenic substrate; inhibition, % at 20 µM; actives 0.22% (n = 360,000); AID 651560, 2012;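 active means compounds that cut the enzyme signal by at least half of the control window in the single-dose screen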;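 further: plate controls were DMSO wells with enzyme plus substrate for no effect and substrate without enzyme for full effect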
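Material: LMPTP-A; amount: 0.625 nM enzyme; doses: single 20 µM dose; times: reaction 50 min, room temperature, dark; technique: fluorescence intensity of OMFP turnover product; benchmarks: no-enzyme and uninhibited controls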
Scp-1 inhibitor: Scp-1 phosphatase inhibitors, primary screen, biochemical, colorimetric, uHTS. Carboxy-terminal domain RNA polymerase II polypeptide A small phosphatase 1 (Homo …. Recombinant Scp1, phosphopeptide, malachite green phosphate absorbance. inhibition, % at 20 µM. actives 0.88% (n = 340,000);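 active means inhibition above about 50% at 20 µM, limit read from the data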;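 further: plate controls were DMSO wells with enzyme for no effect and wells lacking enzyme for full effect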
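Test system: SCP-1 phosphatase catalytic domain, residues 76-261 | Compound dosing: One concentration, 20 µM, with 1.0% DMSO | Schedule: 45 min room-temperature reaction, 5 min colour, 30 min stabiliser | Detection: Absorbance at 630 nm | Read-out basis: % inhibition of SCP-1 phosphate liberation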
STEP inh: STEP phosphatase inhibitors, primary screen, biochemical, fluorescence intensity, uHTS; Tyrosine-protein phosphatase non-receptor type 5 (Homo sapiens), P54829; recombinant STEP, OMFP fluorogenic substrate; inhibition, % at 20 µM; actives 0.25% (n = 360,000); AID 588621, 2011;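 active means inhibition at 20 µM, scaled per plate between control wells, above about 37%, limit read from the data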;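 further: 0% = DMSO with enzyme and substrate and 100% = substrate only without enzyme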
Target sequence (P54829 whole entry, looked up): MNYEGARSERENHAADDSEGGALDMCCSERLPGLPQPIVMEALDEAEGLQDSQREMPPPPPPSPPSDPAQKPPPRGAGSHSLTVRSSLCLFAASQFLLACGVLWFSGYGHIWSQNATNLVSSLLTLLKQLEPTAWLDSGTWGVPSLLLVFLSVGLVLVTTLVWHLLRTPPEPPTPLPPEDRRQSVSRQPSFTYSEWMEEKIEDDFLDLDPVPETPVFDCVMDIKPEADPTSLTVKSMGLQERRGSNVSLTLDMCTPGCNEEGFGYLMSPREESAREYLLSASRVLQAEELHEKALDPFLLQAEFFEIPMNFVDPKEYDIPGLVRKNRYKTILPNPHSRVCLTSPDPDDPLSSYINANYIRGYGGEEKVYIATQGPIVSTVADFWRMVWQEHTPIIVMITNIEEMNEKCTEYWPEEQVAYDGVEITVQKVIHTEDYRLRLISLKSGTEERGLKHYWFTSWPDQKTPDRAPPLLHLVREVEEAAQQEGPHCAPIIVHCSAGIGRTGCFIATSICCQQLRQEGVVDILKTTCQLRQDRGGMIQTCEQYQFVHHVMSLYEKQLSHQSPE
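material = STEP tyrosine phosphatase | reagent = fluorogenic phosphatase substrate OMFP at 25 µM final | doses = single compound dose of 20 µM, 1% DMSO final | schedule = 20 min reaction, room temperature, in the dark | measured by = fluorescence, 480/540 nm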
DNMT1 block: human DNMT1 methyltransferase inhibitors, primary screen, biochemical, molecular beacon, fluorescence, HinP1I cleavage, uHTS. DNA (cytosine-5)-methyltransferase 1 (Homo sapiens), P26358. inhibition (reported as % activation of signal), % at 10 µM. actives 0.83% (n = 360,000); in the data active means inhibition above about 50%
Scp-1 conf: Scp-1 phosphatase inhibitors, retest, confirmation, biochemical, colorimetric, single concentration; shares compounds with Scp-1 inhibitor; recombinant SCP-1 catalytic domain, phosphate release, malachite green absorbance; inhibition, % at 20 µM; actives 61% (n = 2,500);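 further: plate controls were DMSO with enzyme for no effect and buffer wells lacking enzyme for full effect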
MG interference: colorimetric readout interference by compounds, confirmation, artefact control for Scp-1 inhibitor project, biochemical, single concentration; shares compounds with Scp-1 inhibitor; Colorimetric interference counterscreen, malachite green absorbance 630 nm; apparent inhibition (interference), % at 20 µM; 2,500 tested, under 10 active;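 further: compounds added after enzyme reaction finished so only phosphate colour detection is probed; plate controls were DMSO wells with completed Scp-1 reaction for no effect and substrate wells lacking enzyme for full effect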
Scp1 DSF: Scp-1 binding by thermal shift, confirmation, orthogonal assay for Scp-1 inhibitor project, biophysical, differential scanning fluorimetry | thermal shift relative to vanadate control, % at 40 µM | AID 540329, 2011 | Recombinant SCP1, Sypro Orange thermal shift Tm | actives 25% (n = 1,500) | shares compounds with Scp-1 inhibitor;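 active means substances whose mean melting-temperature shift, as a percentage of the reference inhibitor's shift, reaches about 5.3%, limit read from the data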;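 further: 0% = Tm of DMSO wells and 100% = Tm with sodium orthovanadate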
Starred values were filed as active, the others as inactive; · = no result given.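 How the source made its calls, unless noted: active means inhibition of at least 30% at 20 µM; inactive means the rest.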

SMILES	SUMO1-SIM PPI	HKDC1 inh	LMPTP block	Scp-1 inhibitor	STEP inh	DNMT1 block	Scp-1 conf	MG interference	Scp1 DSF
COc1cccc(NC(=O)c2cc3c(=O)n4ccccc4nc3n(CC(C)C)c2=N)c1	-20	2	4	3	0	11	·	·	·
O=C(NCc1cc2ccccc2[nH]1)C1CCC(=O)N(CC2CCCCC2)C1 (stereo not drawn)	1	·	-1	·	-1	-21	·	·	·
Cc1ccccc1NC(=O)C1c2cccc[n+]2CC(=O)N1c1c(C)cccc1C (stereo not drawn)	-2	6	-1	89*	3	-14	91*	-9	0
CCCn1c(=O)[nH]c(=O)c2c1nc(-c1ccccc1)n2CCN1CCOCC1	-4	1	-3	82*	8	7	94*	-6	-21
O=C(COC(=O)c1cc(=O)[nH]c2ccccc12)NC(=O)NC1CCCCC1	-6	2	1	-6	-2	1	-19	-16	·
CCOc1ccc(/C=C2\SC(=S)N(CCC(=O)Nc3ccc(C(=O)O)cc3)C2=O)cc1	31	20	67*	88*	45*	62*	60*	-20	5
CC1(C)CC[C@]2(C(=O)O)CC[C@]3(C)C(=CCC4[C@@]5(C)CC[C@H](O)C(C)(C)C5CC[C@]43C)C2C1 (stereo partly drawn)	5	4	25	56*	·	78*	17	4	·
O=C(Nc1ccnc(=O)[nH]1)c1sc2ccccc2c1Cl	-16	2	9	98*	6	1	67*	-15	-13
COc1ccc(C2=[N+](C)CCn3cccc32)c(OC)c1	-1	-9	0	103*	2	3	96*	-7	0
COc1cc(NC(=O)C2CCC(CNc3c(N4CCC(C)CC4)c(=O)c3=O)CC2)cc(OC)c1 (stereo not drawn)	8	-5	-1	-10	0	-3	·	·	·
CCOc1ccc(CCNC(=O)C2CC=CCC2C(=O)OC(C)C)cc1OCC (stereo not drawn)	2	-6	-1	-4	3	-1	·	·	·
Cc1ccc(COC(=O)Cc2coc3cc(O)ccc23)cc1	9	8	4	-7	0	2	·	·	·
Cc1cc(C(C)(C)C)ccc1OCC(=O)N/N=C\c1c(C)n(C)n(-c2ccccc2)c1=O	4	1	0	-4	-1	-2	·	·	·
CCc1cc(=O)oc2cc(C)cc(OC(C)C(=O)NCCCN3CCCC3=O)c12 (stereo not drawn)	1	1	1	-8	0	1	·	·	·
CC(=C/C(=O)O)/C=C/c1ccc(Cl)o1	2	-1	-1	61*	9	106*	54*	-15	1
COc1ccc(OC)c(NC(=O)CSc2ncnc3sc(C)cc23)c1	27	15	17	80*	3	24	64*	-12	12*
